The list is not random: actives were taken first. Their share in the collection is about 2.4%.
bCat nuc transl: modulators of beta-catenin nuclear translocation, primary screen, imaging, HeLa cells, immunofluorescence, high-content | nuclear translocation activity, % at 5 µM | actives 0.3% (n = 190,000);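 active = nuclear translocation activity above 50% at 5 µM, with a well cell count of 50 or more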;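 also: per-cell ratio of nuclear to cytoplasmic median beta-catenin stain intensity; plate controls were DMSO negative control for no effect and GSK-3 inhibitor IX positive control for full effect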
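System: Human HeLa cells, endogenous beta-catenin | Compound dosing: 5 µM primary, 0.02–20 µM confirmation | Timing: 24 h compound exposure at 37°C, 5% CO2 | Measured by: Fluorescence imaging of beta-catenin antibody stain plus DAPI | Read-out basis: % activation of per-cell nuclear versus cytoplasmic median beta-catenin signal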
STAT1 inh: STAT1 signaling inhibitors, primary screen, cell-based, HTS, luciferase reporter | NIH 3T3 STAT1-luciferase reporter, IFN-gamma, luminescence | inhibition, % at 5.5 µM | actives 0.35% (n = 200,000);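 active = inhibition above a set limit, the mean inhibition across all tested compounds plus 3 SD, cut at about 34% in these data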;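 also: 0% = IFN-gamma with DMSO and 100% = IFN-gamma with 300 µM nifuroxazide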
STAT3 inh: IL-6 driven STAT3 reporter inhibitors, primary screen, U3A cells, luciferase, luminescence, MLSCN library; IL-6 STAT3-luciferase reporter; host cell line lacks STAT1; inhibition, % at 5.5 µM; actives 0.89% (n = 190,000); AID 862, 2007;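 active = inhibition above the mean inhibition across all screened compounds plus 3 SD, cut at about 44% in these data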;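 also: 0% = DMSO only wells and 100% = 100 µM nifuroxazide control wells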
STAT3 act: IL-6 driven STAT3 reporter potentiators, primary screen, U3A cells, luciferase, luminescence, MLSCN library. IL-6 STAT3-luciferase reporter; 100% = signal with IL-6 EC80 alone. activation (% of control), % at 5.6 µM. actives 0.91% (n = 190,000). AID 871, 2007;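 active = activation above the screen-wide mean of compound activation plus 3 SD, cut at about 130% in these data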;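 also: 0% = background luminescence of wells with medium and substrate only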
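Material: STAT3-luciferase reporter U3A cells. Controls: IL-6-treated wells, 100% activation. Read-out: % activation versus median of IL-6-stimulated wells. Probe or stimulus: IL-6 stimulus at 33 ng/mL final. Timing: compound 1 h, then IL-6 6 h at 37 °C. Signal: reporter luminescence signal.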
MT stabilize HCS: microtubule stabilizers in HeLa cells, primary screen, imaging, high-content imaging | HeLa tubulin immunostaining HCS, 24 h; share of cells brighter than vehicle mean+2SD | % tubulin-high responders, % at 10 µM | actives 0.83% (n = 200,000) | AID 2205, 2009;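 active = plate Z-score above 3 for both tubulin-high and condensed-nucleus cell shares, with cell loss under 80%, at 10 µM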;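 also: anti alpha tubulin signal scored within the nucleus-defined area of each cell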
* marks the source's active call; other numbers are inactive results.

For COc1cc2c(cc1OC)C(c1cccs1)N(C(=O)c1cccnc1)CC2 (stereo unspecified) the results were bCat nuc transl 53*, STAT1 inh -2, STAT3 inh -6, STAT3 act 113 and MT stabilize HCS 17*.
For CC(=O)CSc1nnc2c3ccccc3nc(C(C)(C)C)n12 the results were bCat nuc transl 0, STAT1 inh -3, STAT3 inh 8, STAT3 act 95 and MT stabilize HCS 2.
For CC1=NN(c2ccccc2)C(=O)/C1=C\c1cn(CCC#N)nc1-c1ccc(Cl)cc1 the results were bCat nuc transl 0, STAT1 inh -1, STAT3 inh -6, STAT3 act 109 and MT stabilize HCS 3.
For CCN1CCN(c2ncc3c(n2)CC(c2cc(OC)c(OC)c(OC)c2)CC3=O)CC1 (stereo unspecified) the results were bCat nuc transl 141*, STAT1 inh 5, STAT3 inh 13, STAT3 act 95 and MT stabilize HCS 32*.
Screening O=C(/C(N=Nc1cccc(C(F)(F)F)c1)=C(/O)c1cccs1)C(F)(F)F returned bCat nuc transl -4.
For CCN(CC)c1ccc(-c2nnc(SCC(=O)Nc3ccccc3C#N)n2-c2ccccc2)cc1 the results were bCat nuc transl 2, STAT1 inh -6, STAT3 inh -25, STAT3 act 123 and MT stabilize HCS 5.
For CN(CC1CCOCC1)C(=O)CC1C(=O)NCCN1Cc1cccc(Oc2ccccc2)c1 (stereo unspecified) the results were bCat nuc transl -1, STAT1 inh 0, STAT3 inh 15, STAT3 act 91 and MT stabilize HCS 3.
CCOc1ccccc1NC(=O)c1nc[nH]c1C(=O)Nc1ccccc1OCC was read as STAT1 inh 0, STAT3 inh 1, STAT3 act 102 and MT stabilize HCS 9.
For COCCn1c(C)cc(C2=NNC(=Nc3ccc(Cl)cc3Cl)SC2)c1C the results were bCat nuc transl -2, STAT1 inh -2, STAT3 inh 0, STAT3 act 104 and MT stabilize HCS 4.
Screening CC1=C(C(=O)OC(C)C)C(c2ccccc2)NC(=S)N1C (stereo unspecified) returned bCat nuc transl 0, STAT1 inh 3, STAT3 inh 2, STAT3 act 98 and MT stabilize HCS 5.
For Cc1ccc(O)c(-c2cc(-c3cccc(F)c3)n[nH]2)c1 the results were bCat nuc transl -1, STAT1 inh -6, STAT3 inh -37, STAT3 act 132 and MT stabilize HCS 2.
For CCOC(=O)C1C(c2cccnc2)NC(=O)NC1(O)C(F)(F)F (stereo unspecified) the results were bCat nuc transl -2, STAT1 inh -2, STAT3 inh 2, STAT3 act 102 and MT stabilize HCS 17*.
`CCC(C)c1ccccc1NC(=O)COC(=O)c1ccc2[nH]c3c(c2c1)CCCC3` (stereo unspecified) gave bCat nuc transl 0, STAT1 inh -9, STAT3 inh -4, STAT3 act 107 and MT stabilize HCS 13*.
For COc1ccccc1-n1c(SCC(=O)Nc2ccc(Br)cc2)nc(O)cc1=O the results were bCat nuc transl 1.
For Cc1cccc(C(=O)O/N=C(\N)c2ccc(Br)cc2)c1 the results were STAT1 inh -23, STAT3 inh -25, STAT3 act 122 and MT stabilize HCS 2.
COC(=O)CSc1nc2ccccn2c(=O)c1C=O was read as bCat nuc transl -2, STAT1 inh 13, STAT3 inh 5, STAT3 act 105 and MT stabilize HCS 1.
Screening CC(C)n1c(C(=O)OCC(=O)NCc2ccc3c(c2)OCO3)cc2sccc21 returned bCat nuc transl -1, STAT1 inh -2, STAT3 inh 0, STAT3 act 107 and MT stabilize HCS 42*.
For Cc1ccc(C2NC(=O)NC3=C2CCc2ccccc23)cc1 (stereo unspecified) the results were bCat nuc transl 1, STAT1 inh 13, STAT3 inh -34, STAT3 act 134* and MT stabilize HCS 6.
For Cc1ccc(C(=O)c2cc([N+](=O)[O-])ccc2N2CCCCC2)cc1C the results were bCat nuc transl 78*, STAT1 inh -7, STAT3 inh -14, STAT3 act 116 and MT stabilize HCS 4.
Screening CCCN(Cc1cc2cc(OC)ccc2[nH]c1=O)C(=O)c1ccncc1 returned bCat nuc transl 0, STAT1 inh 6, STAT3 inh 12, STAT3 act 96 and MT stabilize HCS 13*.
Screening CC1=NNC(=O)/C1=C\c1cn(-c2ccccc2)nc1-c1ccc(Cl)cc1 returned bCat nuc transl 1, STAT1 inh -22, STAT3 inh 61*, STAT3 act 55 and MT stabilize HCS 79.
`O=C(CS(=O)(=O)c1ccccc1)Nc1nc2ccccc2s1` gave bCat nuc transl 0, STAT1 inh -8, STAT3 inh -31, STAT3 act 133* and MT stabilize HCS 2.
`COc1ccc(S(=O)(=O)Nc2cc3c4c(oc3c3ccccc23)CCCC4=O)cc1` gave bCat nuc transl -1, STAT1 inh 3, STAT3 inh 0, STAT3 act 99 and MT stabilize HCS 25*.
Screening CC(C)C(=O)N1CCN(c2ccc(NC(=O)c3ccc([N+](=O)[O-])o3)cc2)CC1 returned bCat nuc transl 7, STAT1 inh -46, STAT3 inh 13, STAT3 act 95 and MT stabilize HCS 11.
Screening COCCn1cc(C(=O)c2cc(Br)ccc2O)cc(C#N)c1=O returned bCat nuc transl 0, STAT1 inh 12, STAT3 inh 9, STAT3 act 103 and MT stabilize HCS 5.
Screening Cc1nn(-c2ccccc2)c(C)c1/C=N/NC(=O)c1cc(-c2ccc(Br)s2)[nH]n1 returned bCat nuc transl 36, STAT1 inh -3, STAT3 inh 14, STAT3 act 94 and MT stabilize HCS 22.
Screening O=C(CN(CC1CCCO1)C(=O)c1nsc(Cl)c1Cl)NC1CCCC1 (stereo unspecified) returned bCat nuc transl 0, STAT1 inh -1, STAT3 inh 4, STAT3 act 99 and MT stabilize HCS 3.
Screening CCOC(=O)C1=C(C)C/C(=N\NC(=O)c2ccccc2O)CC1 returned bCat nuc transl 0.
Screening COc1cccc(-c2nc(N3CCC(C)CC3)c3ccccc3n2)c1O returned bCat nuc transl 1, STAT1 inh 3, STAT3 inh -21, STAT3 act 122 and MT stabilize HCS 2.
For CCOc1ccccc1NC(=O)c1cccc(NC(=O)c2ccco2)c1 the results were bCat nuc transl 72*, STAT1 inh -8, STAT3 inh 27, STAT3 act 80 and MT stabilize HCS 41*.
